Measurements as given in ChEMBL document CHEMBL1155259, “Synthesis and multidrug resistance reversal activity of dihydroptychantol A and its novel derivatives” (2009).

How the values were obtained:
KB = assay: Cytotoxicity against human KB cells at 10 uM after 48 hrs by MTT assay; assay type: functional
Summary of the method: (§1)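 Cells grown in RPMI 1640 with 10% FBS at 37 °C, 5% CO₂ until roughly 50–70% confluent, then cultured in 24-well plates and exposed to vehicle (DMSO) or test compound alone at 10 μM for 48 h. Percent growth inhibition measured by MTT assay; three replicates per treatment, assay repeated at least thrice.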

[1] = Cytotoxicity against adriamycin-resistant human K562/A02 cells at 10 uM after 48 hrs by MTT assay; assay type: functional; settings: K562/A02, 48 h; summary of the method: as §1
[2] = Cytotoxicity against vincristine-resistant human KB/VCR cells at 10 uM after 48 hrs by MTT assay; assay type: functional; summary of the method: as §1
K562 = assay: Cytotoxicity against human K562 cells at 10 uM after 48 hrs by MTT assay; assay type: functional; settings: K562, 48 h; summary of the method: as §1
KB/VCR = assay: Reversal of P-gp-mediated multidrug resistance in human KB/VCR cells assessed as reversal factor, ratio of vincristine ID50 without drug to vincristine ID50 with drug at 10 uM after 48 hrs by MTT assay; assay type: cell-based
Summary of the method: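 KB/VCR cells in RPMI 1640 with 10% FBS (37 °C, 5% CO₂) seeded at 6 × 10⁴/ml in 24-well plates. They were co-treated with a range of vincristine concentrations, with or without test compound at 10 μM, and viability read by MTT. Vincristine ID₅₀ was derived relative to untreated cells (100%). RF = ID₅₀ of vincristine alone / ID₅₀ with compound. Triplicates, repeated at least thrice.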

| SMILES | inhibition at 10 µM (KB) [%] | inhibition at 10 µM [1] [%] | inhibition at 10 µM [2] [%] | inhibition at 10 µM (K562) [%] | Ratio (KB/VCR) |
| --- | --- | --- | --- | --- | --- |
| NNc1nc2c(s1)-c1cccc(c1)Oc1ccc(O)cc1CCc1ccc(O)c(c1)Oc1ccc-2cc1 | 51.1 | 13.7 | 19.4 | 37.1 |  |
| COc1ccc2c(c1)CCc1ccc(OC)c(c1)Oc1ccc(cc1)C(O)C(Br)c1cccc(c1)O2 (centres undefined) | 2.82 | 11.9 | 0 | 38.5 | 10.5 |
| Nc1nc2c(s1)-c1cccc(c1)Oc1ccc(O)cc1CCc1ccc(O)c(c1)Oc1ccc-2cc1 | 0 | 10.1 | 0 | 11.6 | 13.8 |
| COc1ccc2c(c1)CCc1ccc(OC)c(c1)Oc1ccc(cc1)-c1nc(N)sc1-c1cccc(c1)O2 | 0 | 26.8 | 0 | 58.7 | 12.3 |
| COc1ccc2c(c1)CCc1ccc(OC)c(c1)Oc1ccc(cc1)-c1nc(NN)sc1-c1cccc(c1)O2 | 0 | 18.8 | 0 | 32.1 | 10.6 |
